# Source: PubChem BioAssay
# Pyk2 oligo antag: antagonists of human Pyk2 oligomerization | hit rate 0.83% among 99,000 | Q14289 | Q293 cells, Pyk2 FERM NanoBiT luminescence; stronger effect = lower value | z-score (the deposit names both 25 µM and 10 µM);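 active = Z-score of -3 or lower, scaled per plate to the spread of control and sample wells; inactive = z-score above -3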;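 also: negative z-score means lost luminescence so less FERM oligomerization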
# Cav32 inh: blocks human Cav3.2 T-type calcium channel; B-score at 10 µM; hit rate 4% among 100,000; Cav3.2-expressing cells, Fluo-4 calcium fluorescence FDSS; stronger effect = lower value; O95180; AID 449739;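 active = single-dose well whose peak fluorescence ratio is a statistical outlier from its plate by either plate-standardised score or position-corrected B-score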
# Measles CPE: protection of cells from measles virus. Measles virus-infected cells, CPE protection, absorbance. protection (pct of control), % at 4 µM. hit rate 1.5% among 140,000. AID 841; in the data active = protection mostly above about 24%, no sharp cut-off; inactive = mostly below about 26%
# Rev-RRE block: inhibitors of HIV-1 Rev-RRE RNA interaction. inhibition, % at 8 µM. P05866. hit rate 0.79% among 97,000. Rev peptide-RRE RNA binding, FRET;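 active = inhibition above the screen-wide mean plus 3 SD, cut at about 35% in these data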;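 also: 0% = median DMSO wells and 100% = median Neomycin B control wells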
#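 Test system – labelled RRE RNA duplex and labelled Rev peptide · Reagent – labelled Rev peptide · Doses – one concentration, 8 µM nominal · Incubation – 5 + 15 min at 25 °C · Signal – FRET fluorescence readout · Read-out basis – % inhibition of FRET ratio versus controls · Control set – DMSO wells as 0% and neomycin B wells as 100% inhibition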
# Phagocyt inh: inhibitors of macrophage phagocytosis. J774A.1 macrophage IgG-bead phagocytosis, imaging. inhibition, % at 5 µM. hit rate 0.07% among 110,000;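 active = inhibition above the mean of the plate negative controls plus 5 SD, cut at about 13% in these data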;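 also: phagocytic index as fraction of beads internalized from green versus red external bead signal; plate controls were DMSO negative control for no effect and cytochalasin-D positive control for full effect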
# hDAT+cocaine: human DAT dopamine uptake with cocaine, either direction; LLC-PK1 hDAT cells, [14C]-dopamine uptake with cocaine IC80; actives deviate in either direction; Q01959; hit rate 1.3% among 110,000; B-score at 10 µM;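 active = Z score or B-score, a plate-position-corrected score, falls beyond the plate's 99.7% confidence bounds, in either direction; inactive = both scores lie inside the 99.7% bounds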;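 also: scored against the spread of the other compound wells on the same plate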
# Target sequence (Q01959 whole entry, looked up): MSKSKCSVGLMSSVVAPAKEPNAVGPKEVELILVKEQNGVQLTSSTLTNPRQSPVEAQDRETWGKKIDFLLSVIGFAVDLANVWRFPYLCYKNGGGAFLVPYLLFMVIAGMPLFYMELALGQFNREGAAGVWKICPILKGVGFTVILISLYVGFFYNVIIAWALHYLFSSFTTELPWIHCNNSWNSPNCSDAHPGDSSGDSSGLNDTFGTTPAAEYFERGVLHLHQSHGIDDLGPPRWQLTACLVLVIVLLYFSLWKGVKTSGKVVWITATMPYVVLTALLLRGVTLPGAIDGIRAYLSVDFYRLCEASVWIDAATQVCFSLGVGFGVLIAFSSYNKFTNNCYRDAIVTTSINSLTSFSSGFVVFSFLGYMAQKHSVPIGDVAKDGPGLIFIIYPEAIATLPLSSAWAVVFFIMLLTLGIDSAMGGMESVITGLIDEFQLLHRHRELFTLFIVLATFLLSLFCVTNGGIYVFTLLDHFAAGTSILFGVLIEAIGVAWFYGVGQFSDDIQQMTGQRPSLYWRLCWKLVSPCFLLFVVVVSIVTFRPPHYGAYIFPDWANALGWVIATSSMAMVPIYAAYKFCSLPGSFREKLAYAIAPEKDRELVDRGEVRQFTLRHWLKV
# Starred values were filed as active, the others as inactive; . = no result given; [ ] = dose if it differs, or a comment. This is a sample that favours compounds with a hit; in the whole collection about 5.9% have one here.
SMILES,Pyk2 oligo antag,Cav32 inh,Measles CPE,Rev-RRE block,Phagocyt inh,hDAT+cocaine
Cc1ccc(NC(=O)c2ccccc2N(C)S(=O)(=O)c2ccccc2)c(C)c1,.,.,7,.,-1,.
Cc1noc(C)c1S(=O)(=O)N(CCc1ccccc1)Cc1ccccc1,1,-4.7*,3,14,-3,-1.9
Cc1cccnc1NC(=O)COc1ccc2oc3c(c2c1)CCCC3,1.1,-5.6*,17,18,.,0.45
Cc1sc(NC(=O)Cc2ccc3c(c2)OCO3)nc1-c1ccc2c(c1)CCN2C(=O)c1cccc(F)c1,.,.,53*,.,-6,.
COc1ccc(OC)c(S(=O)(=O)N2CCN(C)CC2)c1,0.91,0.74,1,.,1,0.32
O=C(Cc1cccs1)N(Cc1ccco1)C1(C(=O)NC2CCCCC2)CCCCC1,-4.2*,-7.1*,4,9,0,-0.0062
COc1cccc(N2CCN(CC(=O)Nc3nnc(-c4ccccc4)s3)CC2)c1,-0.03,-5.2*,9,0,3,-0.39
COc1ccc(-c2nnc(COc3ccc4ccccc4c3)o2)cc1OC,-1.1,-1.5,2,2,.,2.9*
COc1ccc(OC)c(S(=O)(=O)N2CCC(C(=O)Nc3cccc(C)c3C)CC2)c1,0.63,0.31,34,-1,-2,0.042
N#Cc1cn(OCc2ccccc2)c(=O)[nH]c1=O,1.1,.,31*,.,-1,.
O=C(Nc1c2c(nc3ccccc13)CCCC2)c1cccc([N+](=O)[O-])c1,.,.,2,.,-7,.
CC1=C(C(=O)OC(C)C)C(c2cncc(-c3ccc(F)cc3)c2)C(C#N)=C(N)O1 (configuration not stated),.,.,6,.,-4,.
COc1cccc(-c2cn3nc(C)c(C)nc3n2)c1,0.2,0.036,13,40*,3,0.98
CC(C)(C)OC(=O)NCCCC1=CC2=CC(=O)C(C)(O)C(=O)C2=CO1 (configuration not stated),.,0.2,.,.,.,-1.1
O=[N+]([O-])c1cc(C(F)(F)F)ccc1-n1nnc2ccccc21,.,.,12,.,-2,.
Cc1c(Cl)c([N+](=O)[O-])nn1CC(=O)Nc1ccc2c(c1)OCO2,.,.,4,.,-4,.
CC(=O)C1=C(O)C(=O)N(c2cc(C(C)(C)C)on2)C1c1ccc(C(C)C)cc1 (configuration not stated),-1.1,-4.2*,20,4,0,-0.18
CCN(CC(=O)NC(c1ccccc1)c1ccccc1)Cc1nc2ccccc2c(=O)[nH]1,-0.6,-3.9,21*,7,.,0.28
O=C(CSc1nc2ccccc2c(=O)n1CC1CCCO1)NCC1CCCO1 (configuration not stated),0.36,0.24,5,0,-2,-0.7
CCOC(=O)Cn1nnnc1CN(CCc1ccccc1)Cc1cc2cc(CC)ccc2[nH]c1=O,0.15,-4.4*,20,-2,-2,1.7
CCOC(=O)N1CCC(NC(=O)C2CCCCN2S(=O)(=O)c2ccc(F)cc2)CC1 (configuration not stated),.,0.86,34*,0,1,-1
CCOC(=O)CSc1ncnc2c(C(=O)OCC)c3n(c12)CCC3,.,.,18,.,-11,.
CCc1ccc(Cn2nnc(C(=O)NCc3ccccc3OC)c2N)cc1,.,-7.1*,4,6,0,-0.72
CC(C)Sc1oc(-c2ccco2)nc1S(=O)(=O)c1ccc(F)cc1,0.16,-5.3*,10,13,.,0.7
O=C1C=C(c2ccc(F)nc2)CCC1,.,-0.033,.,.,.,0.44
SMILES,Pyk2 oligo antag,Cav32 inh,Measles CPE,Rev-RRE block,Phagocyt inh,hDAT+cocaine
COc1ccc(CNC(=O)C2CCCN(S(=O)(=O)c3cc(C)ccc3OC)C2)cc1 (configuration not stated),0.49,-3.3*,11,5,-1,-1.2
CCn1c(CNc2cccc(Cl)c2)nnc1SCc1ccccc1,-0.68,-1.1,3,5,0,0.19
Cn1cccc1Cc1nnc(SCC(=O)Nc2ccccc2)n1-c1ccc(F)cc1,.,-7.7*,10,.,0,-0.28
Cc1noc(C)c1COC(=O)c1cc(C)n(-c2ccccc2)c1C,-3.1*,-4.9*,13,4,0,0.14
COc1cccc(CN2C(=O)[C@@H]3Cc4c([nH]c5ccccc45)C(C)(C)N3C2=O)c1,.,-2.3,.,.,.,1
O=C(Nc1cccc(C(F)(F)F)c1)c1ccc(Cn2cc(Br)cn2)o1,-1.3,-7.2*,22,18,.,2
Nc1cc(-c2ccccc2)nn1Cc1ccc(Cl)cc1,-0.59,-5.8*,16,2,0,0.41
O=C(COc1ccccc1N1C(=O)c2ccccc2C1=O)c1ccc(Cl)cc1,-0.34,0.02,4,10,6.1*[artifact],0.65
CN(C(=O)c1c(Cl)nc2sccn12)C1CCCCC1,-0.14,.,23*,-4,3,-0.76
Cc1cc[n+]2cc(-c3cccc([N+](=O)[O-])c3)c(-c3cccc([N+](=O)[O-])c3)cc2c1,.,.,3,.,-5,.
CC1Cc2ccccc2N1C(=O)Cn1c(=O)oc2cc(S(=O)(=O)NC3CCCC3)ccc21 (configuration not stated),.,-8.9*,10,17,.,-0.1
COc1ccccc1N1CCN(CC(O)c2ccc3cc[nH]c3c2)CC1 (configuration not stated),.,-5.6*,20,1,0,-1.2
Cn1c(=O)c(C(=O)CN2CCCc3ccccc32)c(N)n(Cc2ccccc2)c1=O,0.92,-4.1*,14,.,1,-0.37
CCOCCCn1c(=NC(=O)c2cccnc2)c(C(=O)OCC)cc2c(=O)n3ccccc3nc21,-0.1,4.2*,5,11,-4,0.38
COc1ccc(CC(=O)Nc2nc(-c3cccnc3)cs2)cc1,0.75,.,35*,.,-1,.
O=C(COC(=O)c1cc(=O)[nH]c2ccccc12)NC(=O)NC1CCCCC1,-3.7*,0.73,20,12,-2,0.95
CC1(C)Cc2c(sc3nc(-c4ccccc4)oc(=O)c23)CO1,.,.,16,.,-7,.
CCOC(=O)c1c(NC(=O)CSc2nnc(C)s2)sc2c1CCN(C)C2,-0.45,-0.25,3,40*,-1,1.1
CCNc1ccc2noc3c2c1C(=O)c1ccccc1-3,-2.1,-1.4,10,138*[fluorescence artefact?],.,-1.1
CN1CC=C2C(C#N)=C(N)C(C#N)(C#N)[C@H](c3ccoc3)[C@H]2C1,-0.18,0.64,20,42*,-1,0.11
Cc1ccccc1-n1c(C)cc(/C=C(\C#N)C(=O)NCC2CCCO2)c1C (configuration not stated),.,.,24,.,-9,.
Cc1cc(C)cc(C(=O)NN2CCOCC2)c1,0.33,.,7,.,-5,.
COc1ccccc1C(=O)NCCCNc1ccc([N+](=O)[O-])cc1,.,.,27*,.,-11,.
N#CCC(=O)N/N=C/c1ccc(Sc2nc3ccccc3s2)o1,-0.3,-5.3*,4,-1,.,0.37
CCCC12CN3CCN(CC(C3)/C1=N\NC(=O)c1ccc(C(C)(C)C)cc1)C2,.,.,7,.,-3,.
Cn1c(C(=O)N2CCN(C(=O)c3ccco3)CC2)cc2c(=O)n(C)c3ccccc3c21,.,1.2,4,8,0,2.2*
